Converted amounts (≈) assume the structure as drawn. The source made the active and inactive calls. The calls are words filed in the database; no cut-off is given here.
Tests used:
[1] = Drug concentration in female CD-1 mouse brain at 11 mg/kg, iv measured after 12 hrs by LC-MS/MS analysis; format: ADME, organism-based; conditions: read-out: Ct
Method in brief: (§1)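 Female CD-1 mice (n = 3/group) received one bolus of 11 mg/kg (actual dose; 10 mg/kg intended) IV or PO. Plasma was sampled at six time points over 12 h, and brain homogenate was taken at the 12 h end point. […] Mean ± SD.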

[2] = Drug concentration in female CD-1 mouse plasma at 11 mg/kg, iv measured after 8 hrs by LC-MS/MS analysis; format: ADME, organism-based; method in brief: as §1
[3] = Half-life in female CD-1 mouse at 11 mg/kg, iv measured after 12 hrs by LC-MS/MS analysis; format: ADME, organism-based; conditions: in vivo; method in brief: as §1
[4] = Drug concentration in female CD-1 mouse plasma at 44 mg/kg, ip measured after 2 hrs by LC-MS/MS analysis; format: ADME, organism-based
Method in brief: (§2)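 Female CD-1 mice (n = 3/group) received one intraperitoneal bolus of 44 mg/kg (actual dose; 50 mg/kg intended). Plasma was sampled at 2 and 4 h and brain homogenate at 4 h. Brain-to-plasma ratio = brain over plasma concentration at 4 h. Mean ± SD.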

[5] = Toxicity in female CD-1 mouse infected with Naegleria fowleri Nf69 (ATCC 30215) trophozoites assessed as adverse effect at 50 mg/kg, ip pre-infected for 48 hrs from day 0 followed by single bolus compound administration from day 2 to day 6 and measured on day 14 post-infection; format: organism-based; conditions: in vivo, 312 h, time 13 day
SH-SY5Y = assay: Cytotoxicity against human SH-SY5Y cells assessed as reduction in cell viability incubated for 72 hrs by CellTiter-Glo assay; format: toxicity, cell-based; conditions: sh-sy5y, 72 h
Method in brief: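 SH-SY5Y cells at 2000 per well attached overnight at 37 °C. Compound from 20 mM DMSO stocks was added in triplicate as a dose series starting at 20 μM, with doxorubicin as positive control.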

[6] = Volume of distribution in female CD-1 mouse at 11 mg/kg, iv measured after 12 hrs by LC-MS/MS analysis; format: ADME, organism-based; conditions: in vivo; method in brief: as §1
[7] = Drug concentration in female CD-1 mouse plasma at 11 mg/kg, iv measured after 12 hrs by LC-MS/MS analysis; format: ADME, organism-based; method in brief: as §1
[8] = Drug concentration in female CD-1 mouse brain at 44 mg/kg, ip measured after 4 hrs by LC-MS/MS analysis; format: ADME, organism-based; conditions: read-out: Ct; method in brief: as §2
Naegleria fowleri [9] = assay: Anti-ameobic activity against Naegleria fowleri Nf69 (ATCC 30215) trophozoites infected in female CD-1 mouse model assessed as reduction in infection at 11 mg/kg, ip pre-infected for 48 hrs from day 0 followed by twice daily compound administration from day 2 to day 6 and […]; format: functional, organism-based; conditions: time 6.0 day
Naegleria fowleri [10] = assay: Anti-ameobic activity against Naegleria fowleri Nf69 (ATCC 30215) trophozoites assessed as inhibition of amoeba growth incubated for 48 hrs by CellTiter-Glo assay; format: functional, organism-based; conditions: Naegleria fowleri, Nf69 (ATCC 30215), 48 h
Method in brief: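 Axenic Nf69 trophozoites were seeded at 1 × 10^4 cells/mL in Nelson's complete medium with 10% heat-inactivated FBS. Compound was added at 20 to 0.375 μM (lower ranges for very potent compounds), with vehicle controls, for 48 h at 37 °C and 5% CO2. CellTiter-Glo luminescence gave % growth inhibition versus controls, and triplicate means were fitted to dose–response curves for EC50.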

[11] = Half-life in female CD-1 mouse at 11 mg/kg, po measured after 12 hrs by LC-MS/MS analysis; format: ADME, organism-based; conditions: in vivo; method in brief: as §1
[12] = Metabolic stability in human liver microsomes assessed as half-life; format: ADME, Microsome
[13] = Kinetic solubility of compound at pH 7.4 incubated for 24 hrs by HPLC analysis; format: physicochemical; conditions: buffer, pH 7.4, read-out: Kinetic_solubility
[14] = Protein binding in CD-1 mouse plasma incubated for 4 hrs by equilibrium dialysis based LC-MS/MS analysis; format: ADME, cell-free; conditions: mouse, 4 h
Naegleria fowleri [15] = assay: Anti-ameobic activity against Naegleria fowleri Nf69 (ATCC 30215) trophozoites infected in female CD-1 mouse model assessed as median survival day at 11 mg/kg, ip pre-infected for 48 hrs from day 0 followed by twice daily compound administration from day 2 to day 6 and measured on day 14 post-infection (reference value: 5.4 day ); format: functional; conditions: time 13 day
Method in brief: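 Female CD-1 mice (n = 6/group) were infected intranasally with Nf69 trophozoites on day 0. After a 48 h establishment period, they received IP dosing at 11 mg/kg twice daily for 5 days. Infected controls received vehicle only. The study lasted 14 days, with Kaplan–Meier survival, and the brains of survivors were cultured for viable amoeba.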

[16] = Drug concentration in female CD-1 mouse plasma at 11 mg/kg, po measured after 2 hrs by LC-MS/MS analysis; format: ADME, organism-based; method in brief: as §1
[17] = Metabolic stability in CD-1 mouse liver microsomes assessed as half-life incubated for 60 mins by LC-MS/MS analysis; format: ADME, Microsome; conditions: 1 h
Method in brief: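 Half-life measured in CD-1 mouse liver microsomes with NADPH over a 60 min exposure.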

[18] = Drug concentration in female CD-1 mouse plasma at 11 mg/kg, iv measured after 4 hrs by LC-MS/MS analysis; format: ADME, organism-based; method in brief: as §1
[19] = Drug concentration in CD-1 mouse brain infected with Naegleria fowleri Nf69 (ATCC 30215) trophozoites assessed as adverse effect at 50 mg/kg, ip pre-infected for 48 hrs from day 0 followed by single bolus compound administration from day 2 to day 6 and measured on day 14 post-infection; format: ADME, organism-based; conditions: time 13 day, read-out: Ct
[20] = AUCinfinity in female CD-1 mouse at 11 mg/kg, iv measured after 12 hrs by LC-MS/MS analysis; format: ADME, organism-based; conditions: in vivo; method in brief: as §1
Naegleria fowleri [21] = assay: Anti-ameobic activity against Naegleria fowleri TY (ATCC 30107) trophozoites assessed as inhibition of amoeba growth incubated for 48 hrs by CellTiter-Glo assay; format: functional, organism-based
Method in brief: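 TY strain (ATCC 30107) trophozoites, seeded at 1 × 10^4 cells/mL, were exposed 48 h (37 °C, 5% CO2) to vehicle or compound, with concentrations initially 20 to 0.375 μM. CellTiter-Glo luminescence gave % growth inhibition versus controls. EC50 was fit from triplicate runs (n = 3, ± SEM).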

[22] = Drug concentration in female CD-1 mouse brain at 11 mg/kg, po measured after 12 hrs by LC-MS/MS analysis; format: ADME, organism-based; conditions: read-out: Ct; method in brief: as §1
[23] = Drug concentration in female CD-1 mouse plasma at 11 mg/kg, iv measured after 2 hrs by LC-MS/MS analysis; format: ADME, organism-based; method in brief: as §1
[24] = Drug concentration in female CD-1 mouse plasma at 11 mg/kg, iv measured after 0.5 hrs by LC-MS/MS analysis; format: ADME, organism-based; method in brief: as §1
[25] = Oral bioavailability in female CD-1 mouse at 11 mg/kg measured after 12 hrs by LC-MS/MS analysis; format: ADME, organism-based; conditions: in vivo; method in brief: as §1
[26] = Drug concentration in female CD-1 mouse plasma at 11 mg/kg, po measured after 8 hrs by LC-MS/MS analysis; format: ADME, organism-based; method in brief: as §1
[27] = Ratio of drug concentration in female CD-1 mouse brain to plasma at 44 mg/kg, ip measured after 4 hrs by LC-MS/MS analysis; format: ADME, organism-based; method in brief: as §2
[28] = Drug concentration in female CD-1 mouse plasma at 11 mg/kg, po measured after 4 hrs by LC-MS/MS analysis; format: ADME, organism-based; method in brief: as §1
[29] = Drug concentration in female CD-1 mouse plasma at 11 mg/kg, po measured after 12 hrs by LC-MS/MS analysis; format: ADME, organism-based; method in brief: as §1
[30] = Selectivity index, ratio of CC50 for cytotoxicity against human SH-SY5Y cells to EC50 for anti-amoebic activity against Naegleria fowleri Nf69 (ATCC 30215) assessed as inhibition of amoeba growth; format: toxicity, cell-based; conditions: SH-SY5Y cells, read-out: Ratio CC50/EC50
[31] = Drug concentration in female CD-1 mouse plasma at 11 mg/kg, po measured after 0.5 hrs by LC-MS/MS analysis; format: ADME, organism-based; method in brief: as §1
[32] = AUCinfinity in female CD-1 mouse at 11 mg/kg, po measured after 12 hrs by LC-MS/MS analysis; format: ADME, organism-based; conditions: in vivo; method in brief: as §1

## COc1cc2nc3n(c(=O)c2cc1Cl)CC[C@H]1[C@H]3CCCN1CC1COC1
[1]
  concentration at 12 h: 13.3 ng/g
[2]
  concentration at 8 h: 18.1 ng/mL
[3]
  t1/2: 1 h
[4]
  concentration at 2 h: 3850 ng/mL
[5]
  Activity: Non-Toxic
SH-SY5Y
  CC50: 2300 nM
[6]
  Vd: 3.7 L/kg
[7]
  concentration at 12 h: 2.6 ng/mL
[8]
  concentration at 4 h: 9090 ng/g
Naegleria fowleri [9]
  Activity: inactive
Naegleria fowleri [10]
  EC50: 12 nM
[11]
  t1/2: 1.1 h
[12]
  t1/2: 1.54 h
[13]
  solubility kinetic at 24 h: 23.9 µM (≈ 9.32 µg/mL)
[14]
  PPB: 74%
Naegleria fowleri [15]
  MSD: 6.1 days
[16]
  concentration at 2 h: 459 ng/mL
[17]
  t1/2: 0.803 h
[18]
  concentration at 4 h: 281 ng/mL
[19]
  concentration at 312 h: ~20 µM
[20]
  AUC: 5010 ng·h/mL
Naegleria fowleri [21]
  EC50: 14 nM
[22]
  concentration at 12 h: 10.4 ng/g
[23]
  concentration at 2 h: 882 ng/mL
[24]
  concentration at 0.5 h: 2110 ng/mL
[25]
  F: 38%
[26]
  concentration at 8 h: 21.1 ng/mL
[27]
  BPR: 4.7
[28]
  concentration at 4 h: 254 ng/mL
[29]
  concentration at 12 h: 2 ng/mL
[30]
  selectivity ratio: 192
[31]
  concentration at 0.5 h: 469 ng/mL
[32]
  AUC: 1920 ng·h/mL

— ChEMBL document CHEMBL5608261, “Pharmacophore Establishment and Optimization of Saturated 1,6-Naphthyridine-Fused Quinazolinones that Inhibit Meningoencephalitis-Causing Naegleria fowleri” (J Med Chem, 2024)
